Laboratory results: ChEMBL document CHEMBL3865831, “Cantharimide and Its Derivatives from the Blister Beetle Mylabris phalerata Palla” (J Nat Prod, 2016)
One block for each compound: values may come before it.

Tests used:
[1] = Cytotoxicity against human HepG2.2.15 cells after 72 hrs by MTT assay; format: functional, cell-based; details: HepG2 2.2.15, 72 h
Outline: (§1)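 Cells were exposed to serial dilutions of compound from 1.00 to 100 μg/mL for 72 h. MTT (400 μg/mL) was then added for 4 h, replaced with DMSO, and absorbance was read at 540 nm. Cantharidin was the positive control.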

[2] = Cytotoxicity against human HCT116 cells measured after 72 hrs by MTT assay; format: functional, cell-based; details: HCT-116, 72 h; outline: as §1
[3] = Cytotoxicity against human BGC823 cells measured after 72 hrs by MTT assay; format: functional, cell-based; details: BGC-823, 72 h; outline: as §1
Hepatitis B virus [4] = assay: Antiviral activity against Hepatitis B virus infected human HepG2.2.15 cells assessed as inhibition of HBeAg secretion measured after 96 hrs by ELISA; format: functional; details: HepG2.2.15, 96 h
Outline: (§2)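 HepG2.2.15 cells, stably transfected with the HBV genome, were grown for 24 h in DMEM with 10% FBS, 100 μg/mL G418 and penicillin/streptomycin at 37 °C under 5% CO2. Compounds diluted in culture medium were then added for 96 h. HBeAg or HBsAg in the collected medium was measured by ELISA. Adefovir dipivoxil was the positive control. Data are mean ± SD, n = 3.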

Hepatitis B virus [5] = assay: Antiviral activity against Hepatitis B virus infected human HepG2.2.15 cells assessed as inhibition of HBsAg secretion measured after 96 hrs by ELISA; format: functional; details: HepG2.2.15, 96 h; outline: as §2
[6] = Toxicity against human HepG2.2.15 cells infected with HBV after 72 hrs by MTT assay; format: cell-based, HepG2 2.2.15; outline: as §1
[7] = Selectivity index, ratio of CC50 for human HepG2.2.15 cells to IC50 for inhibition of HBeAg secretion in Hepatitis B virus infected human HepG2.2.15 cells; format: functional
Outline: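 SI is CC50 in HepG2.2.15 cells divided by IC50 for HBeAg inhibition, the latter measured by ELISA of medium after 96 h of compound treatment. Values are from triplicate determinations.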

Structure (SMILES): C[C@]12C(=O)N(CCCO)C(=O)[C@H]1[C@@H]1CC[C@H]2O1
IC50 [1]: > 10 µM
IC50 [2]: > 10 µM
IC50 [3]: > 10 µM

IC50 (Hepatitis B virus [4]): 19 µM
IC50 (Hepatitis B virus [5]): > 110 µM
Structure (SMILES): C[C@@]12C(=O)N(CCCCN3C(=O)[C@@]4(C)[C@@H]5CC[C@@H](O5)[C@@]4(C)C3=O)C(=O)[C@]1(C)[C@H]1CC[C@@H]2O1
IC50 [1]: > 10 µM
IC50 [2]: > 10 µM
IC50 [3]: > 10 µM
CC50 at 72 h [6]: > 220 µM

Structure (SMILES): C[C@@]12C(=O)N(CC(N)=O)C(=O)[C@]1(C)[C@H]1CC[C@@H]2O1
IC50 [1]: > 10 µM
IC50 [2]: > 10 µM
IC50 [3]: > 10 µM

Structure (SMILES): CNC(=O)CCCN1C(=O)[C@@]2(C)[C@@H]3CC[C@@H](O3)[C@@]2(C)C1=O
IC50 [1]: > 10 µM
IC50 [2]: > 10 µM
IC50 [3]: > 10 µM

IC50 (Hepatitis B virus [4]): 62 µM
IC50 (Hepatitis B virus [5]): > 210 µM
Structure (SMILES): C[C@@]12C(=O)N(CCO)C(=O)[C@]1(C)[C@H]1CC[C@@H]2O1
IC50 [1]: > 10 µM
IC50 [2]: > 10 µM
IC50 [3]: > 10 µM
CC50 at 72 h [6]: > 420 µM

Structure (SMILES): CN1C(=O)[C@@]2(C)[C@@H]3CC[C@@H](O3)[C@@]2(CO)C1=O
IC50 [1]: > 10 µM
IC50 [2]: > 10 µM
IC50 [3]: > 10 µM

Structure (SMILES): C[C@@]12C(=O)N(CCO)C(=O)[C@]1(CO)[C@H]1CC[C@@H]2O1
IC50 [1]: > 10 µM
IC50 [2]: > 10 µM
IC50 [3]: > 10 µM

Structure (SMILES): CNC(=O)CCCN1C(=O)[C@H]2[C@@H]3CC[C@@H](O3)[C@@]2(C)C1=O
IC50 [1]: > 10 µM
IC50 [2]: > 10 µM
IC50 [3]: > 10 µM

Structure (SMILES): C[C@]12C(=O)N(CC(N)=O)C(=O)[C@H]1[C@@H]1CC[C@H]2O1
IC50 [1]: > 10 µM
IC50 [2]: > 10 µM
IC50 [3]: > 10 µM

Structure (SMILES): C[C@@]12C(=O)N(CCCN3C(=O)[C@@]4(C)[C@@H]5CC[C@@H](O5)[C@@]4(C)C3=O)C(=O)[C@]1(C)[C@H]1CC[C@@H]2O1
IC50 [1]: > 10 µM
IC50 [2]: > 10 µM
IC50 [3]: > 10 µM

Structure (SMILES): C[C@@]12C(=O)NC(=O)[C@]1(CO)[C@H]1CC[C@@H]2O1
IC50 [1]: > 10 µM
IC50 [2]: > 10 µM
IC50 [3]: > 10 µM

Structure (SMILES): C[C@@]12C(=O)N(CCCO)C(=O)[C@]1(C)[C@H]1CC[C@@H]2O1
IC50 [1]: > 10 µM
IC50 [2]: > 10 µM
IC50 [3]: > 10 µM

Structure (SMILES): C[C@@]12C(=O)N(CCCO)C(=O)[C@]1(CO)[C@H]1CC[C@@H]2O1
IC50 [1]: > 10 µM
IC50 [2]: > 10 µM
IC50 [3]: > 10 µM

Structure (SMILES): C[C@]12C(=O)NC(=O)[C@H]1[C@@H]1CC[C@H]2O1
IC50 [1]: > 10 µM
IC50 [2]: > 10 µM
IC50 [3]: > 10 µM

IC50 (Hepatitis B virus [4]): 42 µM
IC50 (Hepatitis B virus [5]): > 260 µM
Structure (SMILES): C[C@@]12C(=O)NC(=O)[C@]1(C)[C@H]1CC[C@@H]2O1
IC50 [1]: > 10 µM
IC50 [2]: > 10 µM
IC50 [3]: > 10 µM
Ratio CC50/IC50 [7]: 6.7
CC50 at 72 h [6]: 280 µM

Structure (SMILES): C[C@@]12C(=O)N(CCC(N)=O)C(=O)[C@]1(C)[C@H]1CC[C@@H]2O1
IC50 [1]: > 10 µM
IC50 [2]: > 10 µM
IC50 [3]: > 10 µM

IC50 (Hepatitis B virus [4]): 58 µM
IC50 (Hepatitis B virus [5]): > 160 µM
Structure (SMILES): C[C@@]12C(=O)N(CCc3ccc(O)cc3)C(=O)[C@]1(C)[C@H]1CC[C@@H]2O1
IC50 [1]: > 10 µM
IC50 [2]: > 10 µM
IC50 [3]: > 10 µM
CC50 at 72 h [6]: > 320 µM

Structure (SMILES): CC(=O)CN1C(=O)[C@@]2(C)[C@@H]3CC[C@@H](O3)[C@@]2(C)C1=O
IC50 [1]: > 10 µM
IC50 [2]: > 10 µM
IC50 [3]: > 10 µM

IC50 (Hepatitis B virus [4]): 290 µM
IC50 (Hepatitis B virus [5]): 270 µM
Structure (SMILES): CC(C)(C)C(=O)OCOP(=O)(COCCn1cnc2c(N)ncnc21)OCOC(=O)C(C)(C)C [ADEFOVIR DIPIVOXIL]
CC50 at 72 h [6]: > 400 µM
